This passage reports cytotoxicity results from ChEMBL document CHEMBL4513216, “Probing the Open Global Health Chemical Diversity Library for Multistage-Active Starting Points for Next-Generation Antimalarials” (ACS Infect Dis, 2020).

The nature of this data set: Toxicity liver stage against HepG2, at 10uM. The data set is classed as cell-based. More on the design: test concentration 10 uM, cell line HepG2-A16-CD81EGFP. To be noted: human, HepG2-A16-CD81EGFP cells; read-out: INHIBITION
The method, boiled down:
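Uninfected HepG2-A16-CD81EGFP cells, 3 × 10^3 per well, 1536-well, plated on prespotted compound at 10 μM final, parasite-free screening media added to match infected plates; puromycin 10 μM positive, DMSO 0.5% negative; run in parallel with 48 h PbLuc assay at 37 °C, 5% CO2; viability by CellTiter-Glo luminescence, normalized to controls.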
With `COC(=O)c1cccc2nc([C@H]3CCN(CC(C)C)C3)oc12`, the cytotoxicity at 10 µM is -2.13%.

For `CCS(=O)(=O)c1ccc2oc([C@H]3CCN(CC4CCCCC4)C3)nc2c1`, the cytotoxicity at 10 µM came out at 41%.

In the case of `COc1cc(OC)c2c(=O)oc(CC(O)CC(C)=O)cc2c1` (stereo not drawn), the cytotoxicity at 10 µM came to 5.73%.

In the case of `Cc1nn2cnnc2c(C)c1CCC(=O)Nc1nc2c(s1)CCC2`, the cytotoxicity at 10 µM is -0.674%.

`CC(=O)N1CCC2(CCCN(S(=O)(=O)c3ccccc3)C2)C1` (stereo not drawn): the cytotoxicity at 10 µM is 0.169%.

For `Cc1ccc(C(=O)N2CCC3(CCC(C(=O)NCC4CC4)O3)CC2)o1` (stereo not drawn), the cytotoxicity at 10 µM stood at 6.85%.

Take `CC(=O)N1CC2(CCN(C(=O)CO)CC2)c2cc(C)ccc21`: the cytotoxicity at 10 µM was 9.37%.

As for `Cc1cccc(S(=O)(=O)N2CCCC3(CCCN3S(C)(=O)=O)C2)c1` (stereo not drawn), the cytotoxicity at 10 µM was determined as 7.28%.

In the case of `Cc1csc([C@H]2C[C@@H]3CCN(Cc4cnn(C)c4)C[C@H]3O2)n1`, the cytotoxicity at 10 µM is -3.9%.

Turning to `O=C1CC(c2ccc(C(=O)O)cc2)c2ncn(-c3cccc(Cl)c3)c2N1` (stereo not drawn), the cytotoxicity at 10 µM was -2.17%.

For the compound `O=C(NCc1ccccn1)c1nnn(-c2ccc(Br)cc2)n1`, the cytotoxicity at 10 µM was 1.47%.

For the compound `O=C(Cc1ccsc1)N1CCn2cc(CN3CCCC3)nc2C1`, the cytotoxicity at 10 µM is -14.2%.

For `NC(=O)c1nc(-c2ccc(Cl)cc2Cl)oc1N`, the cytotoxicity at 10 µM was found to be 2.66%.

For `CSc1nsc(NC(=O)c2cc(C3CC3)nn2C)n1`, the cytotoxicity at 10 µM worked out at 6.86%.

With `COc1ccc(C)cc1C1(CNc2cncc(Cl)n2)CCOCC1`, the cytotoxicity at 10 µM stood at 7.07%.

`COc1ccnc(N(C)Cc2csc(C)n2)n1`: the cytotoxicity at 10 µM is -2.62%.

Take `CC(C(=O)N(C)Cc1ccco1)n1cncn1` (stereo not drawn): the cytotoxicity at 10 µM was 4.4%.

For the compound `O=C(NCCOc1cccc(Cl)c1Cl)N1CCC2(CC1)OCCO2`, the cytotoxicity at 10 µM was -3.36%.

Take `O=C(Nc1cnn(-c2ccccc2Cl)c1)NC1CCC(O)CC1` (stereo not drawn): the cytotoxicity at 10 µM was -2.49%.

On to `CC(O)CN1CCN(Cc2coc(-c3ccccc3Cl)n2)CC1` (stereo not drawn), for which the cytotoxicity at 10 µM is -4.73%.

With `CSc1ccc(NCC(=O)NCC2CC2)cc1F`, the cytotoxicity at 10 µM is 0.936%.

For the compound `CN(Cc1cc(Br)cn1C)C(=O)c1cscn1`, the cytotoxicity at 10 µM is -0.37%.

For `O=C(NS(=O)(=O)Cc1cc(-c2ccccc2)no1)C1CCOCC1`, the cytotoxicity at 10 µM is -2.85%.

For `Cc1ccc(-c2cc(C(=O)NCCN3CCOCC3)n[nH]2)s1`, the cytotoxicity at 10 µM is -6.45%.

Turning to `Cc1ccnc(C(NC(=O)c2ncoc2C)C2CC2)n1` (stereo not drawn), the cytotoxicity at 10 µM was 12.7%.

`Cc1ccc(C(=O)NCCNC(=O)c2cncnc2C)cc1F`: the cytotoxicity at 10 µM worked out at 3.91%.

With `COc1ccc(C(=O)NCCNC(=O)c2cncnc2C)cc1`, the cytotoxicity at 10 µM came out at 7.98%.

On to `O=C(NCCNc1ncccn1)NCc1cccc(OC(F)F)c1`, for which the cytotoxicity at 10 µM was -2.64%.

For `Cn1nc(CC(C)(C)C)cc1NC(=O)c1ccc(CNC(N)=O)cc1`, the cytotoxicity at 10 µM is -1.78%.

Turning to `Cc1ccsc1CN(C)C(=O)c1ccc(N2CCOCC2)c(F)c1`, the cytotoxicity at 10 µM worked out at 11.1%.

With `Cc1ccc(-c2ccsc2C(=O)NC2CCS(=O)(=O)C2)cc1` (stereo not drawn), the cytotoxicity at 10 µM was determined as 1.07%.

For the compound `CC(Cn1cccn1)NC(=O)Nc1cccnc1` (stereo not drawn), the cytotoxicity at 10 µM was -2.9%.

`COc1ccc(NC(=O)NC(C)Cn2cccn2)cn1` (stereo not drawn): the cytotoxicity at 10 µM was -5.72%.

Turning to `CC(C)CC(CCO)CNC(=O)N1CC(C)(C)C1(C)C` (stereo not drawn), the cytotoxicity at 10 µM was -2.48%.

For `Cc1cnn(C2CCCN(C(=O)c3c(C)oc4nc[nH]c(=O)c34)C2)c1` (stereo not drawn), the cytotoxicity at 10 µM is -6.62%.

Take `Cn1ccc(CNC(=O)N2CCCC3(C2)OCCO3)c1`: the cytotoxicity at 10 µM amounted to 7.6%.

In the case of `O=C1CCCc2[nH]c(=O)c(C(=O)N(CC3CCCCC3)C3CC3)cc21`, the cytotoxicity at 10 µM was -2.56%.

Turning to `CN(Cc1cnccn1)C(=O)Nc1cc(F)cc(N2CCCC2)c1`, the cytotoxicity at 10 µM worked out at 1.8%.

`CN1CCc2c(NC(=O)NCc3ccccc3Cl)cccc21`: the cytotoxicity at 10 µM was 3.65%.

With `CN1CCCN(C(=O)c2ccn3ccnc3c2)CC1`, the cytotoxicity at 10 µM was -2.38%.

`COCCNC(=O)N1CCN(C(=O)Cc2ccccc2F)CC1`: the cytotoxicity at 10 µM is -8.85%.

As to `CC(C)c1nnc2n1CCN(Cc1nc3c(F)cccc3[nH]1)C2`, the cytotoxicity at 10 µM is -9.14%.

With `Cc1ncsc1C(=O)OCCN1CCCCCC1=O`, the cytotoxicity at 10 µM is -4.27%.

As for `COc1ccnc(N2CCN(C(=O)c3cnn(C)c3C3CC3)CC2)n1`, the cytotoxicity at 10 µM was -2.88%.

On to `Cc1ccc(C(=O)NCC2(O)CCOCC2)cc1Br`, for which the cytotoxicity at 10 µM was -1.3%.

For `COC(=O)c1sccc1NC(=O)C1CCCN1C(=O)c1ccco1` (stereo not drawn), the cytotoxicity at 10 µM came to 20.3%.

As to `O=C(NCCCn1cccn1)C1(c2ccc(Br)cc2)CC1`, the cytotoxicity at 10 µM was -0.0323%.

For the compound `N#Cc1ccc(CNCC(C(=O)N2CCOCC2)c2ccccc2)cc1` (stereo not drawn), the cytotoxicity at 10 µM is -11.9%.

For `O=C(CC1COCCN1)N1CCC2(CCc3ccccc32)CC1` (stereo not drawn), the cytotoxicity at 10 µM was -148%.

With `COc1cc(F)ccc1C(C(=O)O)N(C)Cc1ccon1` (stereo not drawn), the cytotoxicity at 10 µM was -5.31%.

`O=C(NCC1COCCO1)c1csc(Cc2ccccc2)n1` (stereo not drawn): the cytotoxicity at 10 µM was -0.857%.

Take `CCOc1ccccc1-n1c(CNC)n[nH]c1=O`: the cytotoxicity at 10 µM is -2.98%.

Take `CC(C)n1cnnc1CN1CCC2(CCCN(C3CCCCC3)C2=O)C1` (stereo not drawn): the cytotoxicity at 10 µM is -123%.

`CCc1cc(NCCS(=O)(=O)N(C)C)nc(N2CCOCC2)n1`: the cytotoxicity at 10 µM was 1.44%.

Consider `CCn1c(N)nc2cc(C(=O)N3CCCN(C)CC3)cnc21`, for which the cytotoxicity at 10 µM was -2.43%.

As for `O=c1n(Cc2ncccn2)nc(C2CCNCC2)n1-c1ccccc1`, the cytotoxicity at 10 µM was -9.62%.

In the case of `CCC(CO)N(Cc1ccsc1)Cc1cccc(O)c1` (stereo not drawn), the cytotoxicity at 10 µM was 0.616%.

`COc1cc(C)ccc1OCCN1CC[C@@]2(O)CCNC[C@H]2C1`: the cytotoxicity at 10 µM is -157%.

For `CCn1nc(C)c(CN(CCOC)C(=O)c2ccc(=O)[nH]n2)c1C`, the cytotoxicity at 10 µM is -2.27%.

On to `Cc1ccc(CN2CCN(C(=O)C3CCC3)[C@@H]3CS(=O)(=O)C[C@@H]32)cc1C`, for which the cytotoxicity at 10 µM came to 2.09%.

For `NC(=O)c1cccc(CC2CCN(C(=O)Cn3cnnn3)C2)c1` (stereo not drawn), the cytotoxicity at 10 µM stood at 0.557%.

Take `CC(C)CN1CC(C(=O)N(C)CCc2cn[nH]c2)CC1=O` (stereo not drawn): the cytotoxicity at 10 µM is -4.1%.

Turning to `Cc1ncc(CC(=O)N2CCCC(COc3ccccc3F)C2)c(=O)[nH]1` (stereo not drawn), the cytotoxicity at 10 µM is -151%.

As to `CN(CCc1ccccn1)C(=O)c1cn(CCN2CCNCC2)nn1`, the cytotoxicity at 10 µM was -8.48%.

As to `CCCn1ncc(C(=O)NCCc2[nH]nc3c2CCCC3)c1C`, the cytotoxicity at 10 µM was -6.63%.

Turning to `CCc1cnc(NCCSc2cnn[nH]2)nc1`, the cytotoxicity at 10 µM is -10.4%.

Take `Cc1nc(CN2CCCN(c3nccs3)CC2)no1`: the cytotoxicity at 10 µM is -3.62%.

As to `CC(C)OCCCNC(=O)CS(=O)(=O)Cc1cccc(Cl)c1`, the cytotoxicity at 10 µM was found to be 5.44%.

For `O=C(CC1CCCCC1)NC1CCCCNC1=O` (stereo not drawn), the cytotoxicity at 10 µM stood at 6.82%.

`c1ccc(OCCCN2CCOC(CNc3cccnn3)C2)cc1` (stereo not drawn): the cytotoxicity at 10 µM was -0.906%.

As to `COc1cccc(-n2nnc(C(=O)N3CCCC(C)C3)c2C)c1` (stereo not drawn), the cytotoxicity at 10 µM was -5.33%.

On to `CCCNC(=O)C1CCCN(Cc2csc(C(C)(C)C)n2)C1` (stereo not drawn), for which the cytotoxicity at 10 µM is -3.14%.

With `CCn1cc(NC(=O)NCC(C)N(C)C2CC2)cn1` (stereo not drawn), the cytotoxicity at 10 µM is -3.54%.

Consider `CCN1CCOC(CNCc2cccc(OCc3ccccn3)c2)C1` (stereo not drawn), for which the cytotoxicity at 10 µM was -13.4%.

Turning to `Cc1ncc2c(n1)CCN(CCCc1nc3ccccc3o1)C2`, the cytotoxicity at 10 µM was -18.7%.

`CCn1nc2c(cc1=O)CN(Cc1coc(-c3ccccc3)n1)CC2`: the cytotoxicity at 10 µM is -10.9%.

On to `CCc1nc(CN2CCc3c(ncn3C3CC3)C2)cs1`, for which the cytotoxicity at 10 µM is -1.59%.

With `CC(C1CC1)N(C)C(=O)c1ccc(-n2ncc(C#N)c2N)cc1` (stereo not drawn), the cytotoxicity at 10 µM was determined as 3.51%.

In the case of `Cc1cnn(CC2CCCN2C(=O)c2cccc(F)c2F)c1` (stereo not drawn), the cytotoxicity at 10 µM was -1.3%.

Take `CCCc1nc(C)c(C(=O)NCCN2CCOCC2)s1`: the cytotoxicity at 10 µM is -7.75%.

As for `Cc1nn(C)c(Cl)c1C1CCCN1C(=O)c1ccnc(N(C)C)c1` (stereo not drawn), the cytotoxicity at 10 µM was -6.73%.

Regarding `Cc1nnc(N2CCC(NS(C)(=O)=O)CC2)c(C#N)c1C`, the cytotoxicity at 10 µM is -5.13%.

With `CC(c1nc(C2CC2)no1)N1CCN(Cc2cccnc2)CC1` (stereo not drawn), the cytotoxicity at 10 µM is -6.18%.

For `CN(C)CC1CN(Cc2cccc(C#N)c2)Cc2nccn2C1` (stereo not drawn), the cytotoxicity at 10 µM was -124%.

Turning to `Cc1ccc2c(n1)N(CC1CC1)CCN(S(=O)(=O)C1CC1)C2`, the cytotoxicity at 10 µM came to 12.4%.

Turning to `CN(C)C(=O)N1CCC2(CC1)CN(CC1CC1)CC21CCNC1=O` (stereo not drawn), the cytotoxicity at 10 µM amounted to 3.67%.

As for `O=C(Cc1cccnc1)N1CCCC2(CCN(C3CCOCC3)C2)C1` (stereo not drawn), the cytotoxicity at 10 µM was -1.45%.

For the compound `COc1c(CNC2CCCOc3ccc(F)cc32)c(C)nn1C` (stereo not drawn), the cytotoxicity at 10 µM turned out to be 1.51%.

With `CCN(C)c1ncnc2c1CCN(C(=O)N(C)C)CC2`, the cytotoxicity at 10 µM is -0.0197%.

`O=S(=O)(C1CC1)N1C[C@@H]2CN(Cc3ccoc3)CCO[C@@H]2C1`: the cytotoxicity at 10 µM is -142%.

Take `c1cn(-c2cncc(C3CCNCC3)n2)cn1`: the cytotoxicity at 10 µM was -32.5%.

In the case of `Cc1ccc(C(=O)N2CCc3ncnc(-c4cnn(C)c4)c3CC2)cn1`, the cytotoxicity at 10 µM was 7.83%.

Take `CCN1CCOCC2(CCCN(C(=O)c3ccccc3F)C2)C1` (stereo not drawn): the cytotoxicity at 10 µM was -4.9%.

For `Cc1ccc(CN2CCC3(CC2)CC(CC(=O)NC(C)C)CO3)s1` (stereo not drawn), the cytotoxicity at 10 µM was -1.72%.

On to `CCO[C@H]1CO[C@@]2(CCCN(Cc3scnc3C)C2)C1`, for which the cytotoxicity at 10 µM was -137%.

Regarding `O=C(c1ccccn1)N1CC[C@H]2[C@H]1CCN2S(=O)(=O)C1CC1`, the cytotoxicity at 10 µM is -123%.

As to `CC(C)OC(=O)N1C[C@@H]2CC[C@H]1CN(C(=O)c1ccccc1)C2`, the cytotoxicity at 10 µM was 0.608%.

As for `O=C(c1ccncc1)N1C[C@H]2CC[C@@H](C1)N(S(=O)(=O)c1cccnc1)C2`, the cytotoxicity at 10 µM is -3.51%.
